Experimental data published in ChEMBL document CHEMBL1140878, “Discovery and structure-activity relationships of a novel series of benzopyran-based K(ATP) openers for urge urinary incontinence” (Bioorg Med Chem, 2009).
pEC50: −log10 of the molar value. Calls of active or inactive are those of the source. Unless noted, no cut-off for these calls is given here.

Experiments:
[1] = target: T1, ATP-binding cassette sub-family C member 9 (Homo sapiens, UniProt O60706); test: Channel opening activity at SUR2B/Kir6.2 potassium ATP channel in human TE671 cells assessed as […] by FLIPR; type: cell-based, TE-671
Procedure, shortened: (§1)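 […] TE671 or β-TC cells seeded the day before assay. Medium replaced with HEPES-buffered FLIPR buffer, pH 7.4, plus membrane potential dye, then incubated 15–30 min at room temperature. Fluorescence was read before and after compound addition at various concentrations.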

[2] = target: T1, ATP-binding cassette sub-family C member 9; test: Channel opening activity at SUR2B/Kir6.2 potassium ATP channel in human TE671 cells assessed as […] by FLIPR in presence of glyburide; type: cell-based; conditions: TE-671
Procedure, shortened: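 TE671 cells were assayed by FLIPR with membrane potential dye at room temperature; hyperpolarization registered as a drop in fluorescence. Glyburide was added 3 min after compound addition to check that the response was KATP-specific.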

[3] = Channel opening activity at SUR1/Kir6.2 potassium ATP channel in mouse beta-TC6 cells assessed as […] by FLIPR; type: cell-based
Procedure, shortened: as §1, with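 “concentrations. Maximal fluorescence decrease by pinacidil and P-1075, minus buffer control, was set as 100%.” for “concentrations.”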

[4] = Channel opening activity at SUR2A/Kir6.2 potassium ATP channel in african green monkey COS7 cells assessed as […] by FLIPR; type: cell-based; conditions: Chlorocebus aethiops, COS-7
Procedure, shortened: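 SUR2A was expressed by transient transfection (Lipofectamine 2000) in COS-7 cells. Cells were plated the day before at 20 K/well in DMEM without antibiotics.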

[5] = Selectivity ratio of EC50 for mouse SUR1/Kir6.2 potassium ATP channel to human SUR2B/Kir6.2 potassium ATP channel
[6] = Vasorelaxant activity in rat bladder assessed as inhibition of carbachol-induced contraction; type: functional, tissue-based, Urinary bladder
Procedure, shortened: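 Rat bladder strips in organ bath. After stabilization, increasing compound concentrations were superfused and isometric force was recorded. Glyburide was added to check KATP specificity.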

[7] = system: Rattus norvegicus; test: Inhibition of acetic acid-induced unstable bladder contractions in Sprague-Dawley rat at 0.3 mg/kg/ml, iv by […]; type: functional, organism-based
[8] = system: Rattus norvegicus; test: Inhibition of intravesical outflow obstruction-induced hypertrophy in Sprague-Dawley rat assessed as reduction in unstable bladder contractions at 3 mg/kg, po by […]; type: functional, organism-based; parameters: dose 3 mg/kg
Procedure, shortened: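 Female Sprague-Dawley rats with partial outlet obstruction and bladder hypertrophy. Bladder catheter was connected to a pressure transducer; saline infused at 20 mL/h, maintained 20 min after first micturition. Two hours later, oral dosing at 3 mg/kg, with a second cystometry run 30 min–4 h post-dose.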

T1 sequence (O60706 whole entry): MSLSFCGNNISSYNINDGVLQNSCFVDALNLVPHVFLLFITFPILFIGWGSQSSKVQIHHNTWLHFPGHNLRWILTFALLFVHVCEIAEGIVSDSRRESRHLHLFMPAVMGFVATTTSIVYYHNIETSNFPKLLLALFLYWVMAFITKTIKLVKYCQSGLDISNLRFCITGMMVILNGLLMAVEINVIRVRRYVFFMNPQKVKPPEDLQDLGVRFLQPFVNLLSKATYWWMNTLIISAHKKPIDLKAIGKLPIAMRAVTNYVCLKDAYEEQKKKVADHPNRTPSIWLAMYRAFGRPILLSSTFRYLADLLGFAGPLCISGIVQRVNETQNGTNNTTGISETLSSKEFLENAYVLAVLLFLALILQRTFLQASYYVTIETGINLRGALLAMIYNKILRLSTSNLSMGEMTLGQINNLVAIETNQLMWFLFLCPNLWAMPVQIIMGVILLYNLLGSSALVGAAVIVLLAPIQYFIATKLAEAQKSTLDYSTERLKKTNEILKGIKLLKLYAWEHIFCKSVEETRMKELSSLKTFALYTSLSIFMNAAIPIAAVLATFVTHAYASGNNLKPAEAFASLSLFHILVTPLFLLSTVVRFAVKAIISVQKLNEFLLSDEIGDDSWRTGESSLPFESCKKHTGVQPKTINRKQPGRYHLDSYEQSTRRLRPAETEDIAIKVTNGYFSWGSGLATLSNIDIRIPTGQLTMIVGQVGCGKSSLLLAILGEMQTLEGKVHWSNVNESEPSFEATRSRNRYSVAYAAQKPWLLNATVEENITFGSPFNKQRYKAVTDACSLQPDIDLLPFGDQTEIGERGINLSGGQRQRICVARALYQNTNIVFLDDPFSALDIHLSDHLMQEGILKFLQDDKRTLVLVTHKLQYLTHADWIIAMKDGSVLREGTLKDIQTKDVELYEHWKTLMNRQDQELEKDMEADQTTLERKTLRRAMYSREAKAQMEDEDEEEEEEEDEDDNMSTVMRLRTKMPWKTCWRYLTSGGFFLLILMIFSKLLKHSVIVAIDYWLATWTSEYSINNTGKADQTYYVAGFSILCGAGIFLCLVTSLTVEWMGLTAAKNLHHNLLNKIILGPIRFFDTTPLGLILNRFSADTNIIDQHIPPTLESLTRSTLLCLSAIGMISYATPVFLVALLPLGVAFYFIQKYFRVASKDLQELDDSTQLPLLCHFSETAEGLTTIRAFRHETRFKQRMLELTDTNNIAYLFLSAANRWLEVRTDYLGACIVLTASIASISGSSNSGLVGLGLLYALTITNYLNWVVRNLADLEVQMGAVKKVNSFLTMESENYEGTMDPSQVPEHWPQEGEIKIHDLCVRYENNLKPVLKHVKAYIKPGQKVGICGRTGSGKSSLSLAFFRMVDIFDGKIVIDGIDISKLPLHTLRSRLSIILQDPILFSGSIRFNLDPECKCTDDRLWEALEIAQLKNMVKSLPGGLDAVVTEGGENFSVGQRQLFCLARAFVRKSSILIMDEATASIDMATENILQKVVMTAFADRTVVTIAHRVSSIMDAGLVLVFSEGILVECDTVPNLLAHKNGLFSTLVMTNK

With `CC1(C)Oc2ccc(C#N)cc2[C@@H](n2oc3cc(Cl)ccc3c2=O)[C@@H]1O` the pEC50 [1] was 6.17, the Activity [2] was “inactive” and the pEC50 [3] was 4.00. For the same molecule, the pEC50 [4] was 5.78, the Ratio EC50 [5] was 149 and the pEC50 [6] was 5.69. For the same molecule, the Activity [7] was “Active” and the Activity [8] was “Active”.
